In ChEMBL document CHEMBL5058577, “EUbOPEN Chemogenomics Library 2 (Multiplex)” (2022):

Tested on: HEK-293T
Assay: Multiplex assay against HEK293T
Assay type: toxicity, cell-based
Conditions: human
How it was run: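 At seeding, live cells were stained with Hoechst33342, BioTracker Green Microtubule Cytoskeleton Dye, MitoTracker Red and Annexin V Alexa Fluor 680. After compound addition they were imaged on a CQ1 microscope at 37°C and 5% CO2, and CellPathfinder machine-learning gating sorted them into Hoechst high-intensity objects or normal cells, with normal cells further split into healthy, pyknosed or fragmented nuclei and pyknosed cells into mitotic or apoptotic. Tubulin, mitochondrial-mass and membrane-permeability phenotypes are given as per cents of cells with healthy nuclei.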

[1] = 12 h, 1 µM, compound concentration 1 uM, replicate 1
[2] = 12 h, 1 µM, compound concentration 1 uM, replicate 2
[3] = 12 h, 10 µM, compound concentration 10 uM, replicate 1
[4] = 12 h, 10 µM, compound concentration 10 uM, replicate 2
[5] = 24 h, 1 µM, compound concentration 1 uM, replicate 1
[6] = 24 h, 1 µM, compound concentration 1 uM, replicate 2
[7] = 24 h, 10 µM, compound concentration 10 uM, replicate 1
[8] = 24 h, 10 µM, compound concentration 10 uM, replicate 2
[9] = 48 h, 1 µM, compound concentration 1 uM, replicate 1
[10] = 48 h, 1 µM, compound concentration 1 uM, replicate 2
[11] = 48 h, 10 µM, compound concentration 10 uM, replicate 1
[12] = 48 h, 10 µM, compound concentration 10 uM, replicate 2

COc1cc2nc(N3CCN(C(=O)COc4c(OC)cccc4C(C)C)CC3)nc(N)c2cc1OC.Cl.Cl
Population Apoptotic (%) [1]: 35% | Population Fragmented Nuclei (%) [1]: 12% | Population Healthy Nuclei (%) [1]: 77% | Population Hoechst High Intensity Objects (%) [1]: 5% | Population Membrane Permeable-Phenotype (%) [1]: 0% | Population Mitochondria Different-Phenotype (%) [1]: 48% | Population Mitotic Cells (%) [1]: 64% | Population Normal (%) [1]: 94% | Population Pyknosed Nuclei (%) [1]: 9% | Population Tubulin-Different-Phenotype (%) [1]: 23% | Total Cell Count [1]: 402 | Population Apoptotic (%) [2]: 46% | Population Fragmented Nuclei (%) [2]: 8% | Population Healthy Nuclei (%) [2]: 81% | Population Hoechst High Intensity Objects (%) [2]: 4% | Population Mitochondria Different-Phenotype (%) [2]: 58% | Population Mitotic Cells (%) [2]: 53% | Population Normal (%) [2]: 95% | Population Tubulin-Different-Phenotype (%) [2]: 18% | Total Cell Count [2]: 365 | Population Apoptotic (%) [3]: 52% | Population Fragmented Nuclei (%) [3]: 13% | Population Healthy Nuclei (%) [3]: 69% | Population Hoechst High Intensity Objects (%) [3]: 25% | Population Membrane Permeable-Phenotype (%) [3]: 1% | Population Mitochondria Different-Phenotype (%) [3]: 74% | Population Mitotic Cells (%) [3]: 48% | Population Normal (%) [3]: 74% | Population Pyknosed Nuclei (%) [3]: 17% | Population Tubulin-Different-Phenotype (%) [3]: 81% | Total Cell Count [3]: 386 | Population Apoptotic (%) [4]: 57% | Population Fragmented Nuclei (%) [4]: 14% | Population Healthy Nuclei (%) [4]: 67% | Population Hoechst High Intensity Objects (%) [4]: 18% | Population Membrane Permeable-Phenotype (%) [4]: 3% | Population Mitochondria Different-Phenotype (%) [4]: 66% | Population Mitotic Cells (%) [4]: 42% | Population Normal (%) [4]: 81% | Population Pyknosed Nuclei (%) [4]: 18% | Population Tubulin-Different-Phenotype (%) [4]: 66% | Total Cell Count [4]: 286 | Population Apoptotic (%) [5]: 35% | Population Fragmented Nuclei (%) [5]: 11% | Population Healthy Nuclei (%) [5]: 77% | Population Hoechst High Intensity Objects (%) [5]: 5% | Population Membrane Permeable-Phenotype (%) [5]: 0% | Population Mitochondria Different-Phenotype (%) [5]: 27% | Population Mitotic Cells (%) [5]: 64% | Population Normal (%) [5]: 95% | Population Pyknosed Nuclei (%) [5]: 10% | Population Tubulin-Different-Phenotype (%) [5]: 19% | Total Cell Count [5]: 540 | Population Apoptotic (%) [6]: 42% | Population Fragmented Nuclei (%) [6]: 8% | Population Healthy Nuclei (%) [6]: 84% | Population Hoechst High Intensity Objects (%) [6]: 2% | Population Mitochondria Different-Phenotype (%) [6]: 44% | Population Mitotic Cells (%) [6]: 57% | Population Normal (%) [6]: 97% | Population Pyknosed Nuclei (%) [6]: 7% | Population Tubulin-Different-Phenotype (%) [6]: 16% | Total Cell Count [6]: 472 | Population Apoptotic (%) [7]: 42% | Population Fragmented Nuclei (%) [7]: 14% | Population Healthy Nuclei (%) [7]: 64% | Population Hoechst High Intensity Objects (%) [7]: 29% | Population Membrane Permeable-Phenotype (%) [7]: 2% | Population Mitochondria Different-Phenotype (%) [7]: 68% | Population Mitotic Cells (%) [7]: 57% | Population Normal (%) [7]: 70% | Population Pyknosed Nuclei (%) [7]: 21% | Population Tubulin-Different-Phenotype (%) [7]: 69% | Total Cell Count [7]: 498 | Population Apoptotic (%) [8]: 51% | Population Fragmented Nuclei (%) [8]: 13% | Population Healthy Nuclei (%) [8]: 59% | Population Hoechst High Intensity Objects (%) [8]: 39% | Population Mitochondria Different-Phenotype (%) [8]: 72% | Population Mitotic Cells (%) [8]: 48% | Population Normal (%) [8]: 60% | Population Pyknosed Nuclei (%) [8]: 27% | Population Tubulin-Different-Phenotype (%) [8]: 63% | Total Cell Count [8]: 286 | Population Apoptotic (%) [9]: 28% | Population Fragmented Nuclei (%) [9]: 16% | Population Healthy Nuclei (%) [9]: 76% | Population Hoechst High Intensity Objects (%) [9]: 2% | Population Membrane Permeable-Phenotype (%) [9]: 1% | Population Mitochondria Different-Phenotype (%) [9]: 18% | Population Mitotic Cells (%) [9]: 71% | Population Normal (%) [9]: 97% | Population Pyknosed Nuclei (%) [9]: 6% | Population Tubulin-Different-Phenotype (%) [9]: 11% | Total Cell Count [9]: 930 | Population Apoptotic (%) [10]: 11% | Population Fragmented Nuclei (%) [10]: 15% | Population Healthy Nuclei (%) [10]: 78% | Population Hoechst High Intensity Objects (%) [10]: 3% | Population Membrane Permeable-Phenotype (%) [10]: 0% | Population Mitotic Cells (%) [10]: 88% | Population Normal (%) [10]: 96% | Population Tubulin-Different-Phenotype (%) [10]: 12% | Total Cell Count [10]: 737 | Population Apoptotic (%) [11]: 31% | Population Fragmented Nuclei (%) [11]: 18% | Population Healthy Nuclei (%) [11]: 56% | Population Hoechst High Intensity Objects (%) [11]: 41% | Population Membrane Permeable-Phenotype (%) [11]: 3% | Population Mitochondria Different-Phenotype (%) [11]: 48% | Population Mitotic Cells (%) [11]: 68% | Population Normal (%) [11]: 58% | Population Pyknosed Nuclei (%) [11]: 25% | Population Tubulin-Different-Phenotype (%) [11]: 56% | Total Cell Count [11]: 660 | Population Apoptotic (%) [12]: 30% | Population Fragmented Nuclei (%) [12]: 17% | Population Healthy Nuclei (%) [12]: 59% | Population Hoechst High Intensity Objects (%) [12]: 46% | Population Membrane Permeable-Phenotype (%) [12]: 1% | Population Mitochondria Different-Phenotype (%) [12]: 49% | Population Mitotic Cells (%) [12]: 69% | Population Normal (%) [12]: 53% | Population Pyknosed Nuclei (%) [12]: 23% | Population Tubulin-Different-Phenotype (%) [12]: 38% | Total Cell Count [12]: 430

CC(F)(F)CN1CCOc2c(nn(-c3ccccc3Cl)c2-c2ccc(Cl)cc2)C1=O
Population Apoptotic (%) [1]: 29% | Population Healthy Nuclei (%) [1]: 77% | Population Membrane Permeable-Phenotype (%) [1]: 0% | Population Mitochondria Different-Phenotype (%) [1]: 43% | Population Mitotic Cells (%) [1]: 70% | Population Normal (%) [1]: 93% | Population Pyknosed Nuclei (%) [1]: 12% | Total Cell Count [1]: 397 | Population Apoptotic (%) [2]: 64% | Population Healthy Nuclei (%) [2]: 78% | Population Mitochondria Different-Phenotype (%) [2]: 53% | Population Mitotic Cells (%) [2]: 35% | Population Normal (%) [2]: 91% | Population Pyknosed Nuclei (%) [2]: 16% | Total Cell Count [2]: 369 | Population Apoptotic (%) [3]: 57% | Population Healthy Nuclei (%) [3]: 73% | Population Membrane Permeable-Phenotype (%) [3]: 0% | Population Mitochondria Different-Phenotype (%) [3]: 78% | Population Mitotic Cells (%) [3]: 42% | Population Normal (%) [3]: 89% | Population Pyknosed Nuclei (%) [3]: 22% | Total Cell Count [3]: 384 | Population Apoptotic (%) [4]: 43% | Population Healthy Nuclei (%) [4]: 75% | Population Mitochondria Different-Phenotype (%) [4]: 84% | Population Mitotic Cells (%) [4]: 56% | Population Normal (%) [4]: 94% | Population Pyknosed Nuclei (%) [4]: 18% | Total Cell Count [4]: 397 | Population Apoptotic (%) [5]: 25% | Population Healthy Nuclei (%) [5]: 79% | Population Membrane Permeable-Phenotype (%) [5]: 0% | Population Mitochondria Different-Phenotype (%) [5]: 22% | Population Mitotic Cells (%) [5]: 74% | Population Normal (%) [5]: 97% | Population Pyknosed Nuclei (%) [5]: 11% | Total Cell Count [5]: 568 | Population Apoptotic (%) [6]: 43% | Population Healthy Nuclei (%) [6]: 84% | Population Mitochondria Different-Phenotype (%) [6]: 31% | Population Mitotic Cells (%) [6]: 56% | Population Normal (%) [6]: 93% | Population Pyknosed Nuclei (%) [6]: 8% | Total Cell Count [6]: 478 | Population Apoptotic (%) [7]: 57% | Population Healthy Nuclei (%) [7]: 76% | Population Membrane Permeable-Phenotype (%) [7]: 0% | Population Mitochondria Different-Phenotype (%) [7]: 71% | Population Mitotic Cells (%) [7]: 42% | Population Normal (%) [7]: 92% | Population Pyknosed Nuclei (%) [7]: 15% | Total Cell Count [7]: 450 | Population Apoptotic (%) [8]: 41% | Population Healthy Nuclei (%) [8]: 80% | Population Mitochondria Different-Phenotype (%) [8]: 79% | Population Mitotic Cells (%) [8]: 58% | Population Normal (%) [8]: 94% | Total Cell Count [8]: 477 | Population Apoptotic (%) [9]: 22% | Population Healthy Nuclei (%) [9]: 77% | Population Membrane Permeable-Phenotype (%) [9]: 1% | Population Mitochondria Different-Phenotype (%) [9]: 14% | Population Mitotic Cells (%) [9]: 77% | Population Normal (%) [9]: 99% | Population Pyknosed Nuclei (%) [9]: 7% | Total Cell Count [9]: 1015 | Population Apoptotic (%) [10]: 25% | Population Healthy Nuclei (%) [10]: 79% | Population Mitochondria Different-Phenotype (%) [10]: 23% | Population Mitotic Cells (%) [10]: 74% | Population Normal (%) [10]: 97% | Total Cell Count [10]: 734 | Population Apoptotic (%) [11]: 55% | Population Healthy Nuclei (%) [11]: 74% | Population Membrane Permeable-Phenotype (%) [11]: 0% | Population Mitochondria Different-Phenotype (%) [11]: 62% | Population Mitotic Cells (%) [11]: 44% | Population Normal (%) [11]: 93% | Total Cell Count [11]: 540 | Population Apoptotic (%) [12]: 35% | Population Healthy Nuclei (%) [12]: 78% | Population Mitochondria Different-Phenotype (%) [12]: 68% | Population Mitotic Cells (%) [12]: 65% | Population Pyknosed Nuclei (%) [12]: 11% | Total Cell Count [12]: 558
